From ChEMBL document CHEMBL1138321, “Asymmetric synthesis of conformationally constrained fingolimod analogues--discovery of an orally active sphingosine 1-phosphate receptor type-1 agonist and receptor type-3 antagonist” (J Med Chem, 2007)
Calls of active or inactive are those of the source. The calls are words filed in the database; no cut-off is given here.

Assays:
[1] = biological target: Sphingosine 1-phosphate receptor 3 (Homo sapiens) (UniProt Q99500); assay: Antagonist activity at human S1P3 receptor expressed in CHOK1 cells assessed as effect on calcium mobilization; format: functional, cell-based; details: CHO-K1
Sequence of Sphingosine 1-phosphate receptor 3 (Homo sapiens) (Q99500 whole entry): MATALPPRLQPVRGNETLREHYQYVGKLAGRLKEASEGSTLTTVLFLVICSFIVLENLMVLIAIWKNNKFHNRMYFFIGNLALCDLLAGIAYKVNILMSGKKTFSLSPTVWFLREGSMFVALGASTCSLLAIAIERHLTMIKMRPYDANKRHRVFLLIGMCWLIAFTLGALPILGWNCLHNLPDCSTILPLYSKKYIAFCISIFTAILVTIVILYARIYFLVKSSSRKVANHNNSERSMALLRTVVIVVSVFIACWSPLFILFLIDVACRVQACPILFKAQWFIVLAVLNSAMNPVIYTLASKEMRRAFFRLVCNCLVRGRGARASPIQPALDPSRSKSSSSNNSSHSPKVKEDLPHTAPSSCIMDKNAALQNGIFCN
In short: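 Calcium mobilization in a FACS-isolated clonal CHO K1 line stably expressing HA-tagged human S1P3, loaded with a calcium-sensitive dye. Concentration-effect curves for the agonist were run with and without 1 μM test phosphate. There were eight points in triplicate (SEM), and three independent experiments.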

[2] = biological target: Sphingosine 1-phosphate receptor 3 (Homo sapiens) (UniProt Q99500); assay: Agonist activity at human S1P3 receptor expressed in CHOK1 cells; format: functional, cell-based; details: CHO-K1
In short: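 Human S1P3 with N-terminal HA tag, stably expressed in a FACS-isolated clonal CHO K1 line. Confluent monolayers were washed and loaded with a calcium-sensitive fluorescent dye, and calcium transients were monitored on compound addition. Eight-point concentration-effect curves were run in triplicate and presented as SEM.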

Mus musculus [3] = assay: Induction of lymphopenia in C57B1/6J mouse at 1 mg/kg, po after 48 hrs; format: functional, organism-based; design: dose 1 mg/kg
In short: (§1)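 Female C57Bl/6j mice (n=3 per group) received a single oral gavage of 1 mg/kg in 2% hydroxypropyl β-cyclodextrin on day 0. Blood was drawn from the orbital sinus under light anesthesia on the indicated days. Total lymphocytes were counted on a Hemavet 950 blood analyzer.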

[4] = biological target: T1, Sphingosine kinase 2 (Mus musculus) (UniProt Q9JIA7); assay: Substrate activity at mouse Sphk2 expressed in HEK293T cells; details: HEK-293T
T1 sequence (whole entry): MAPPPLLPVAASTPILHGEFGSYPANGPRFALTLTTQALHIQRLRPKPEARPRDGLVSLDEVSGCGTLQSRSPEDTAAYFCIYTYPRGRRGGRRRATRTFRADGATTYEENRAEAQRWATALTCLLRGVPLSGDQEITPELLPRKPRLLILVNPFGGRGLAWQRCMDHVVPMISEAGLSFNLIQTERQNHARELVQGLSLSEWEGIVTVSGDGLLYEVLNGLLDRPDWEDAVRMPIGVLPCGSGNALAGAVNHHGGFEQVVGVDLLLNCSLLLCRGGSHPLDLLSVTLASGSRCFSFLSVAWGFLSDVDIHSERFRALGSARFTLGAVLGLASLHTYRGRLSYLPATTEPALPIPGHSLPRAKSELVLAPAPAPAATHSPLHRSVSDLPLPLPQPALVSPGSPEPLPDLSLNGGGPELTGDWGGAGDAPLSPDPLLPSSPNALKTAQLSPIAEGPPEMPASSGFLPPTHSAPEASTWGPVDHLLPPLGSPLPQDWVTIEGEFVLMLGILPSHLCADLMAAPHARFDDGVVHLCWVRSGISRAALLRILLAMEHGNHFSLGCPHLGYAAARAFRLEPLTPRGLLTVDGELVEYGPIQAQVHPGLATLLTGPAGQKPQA

Mus musculus [5] = assay: Induction of lymphopenia in C57B1/6J mouse at 1 mg/kg, po after 8 days; format: functional, organism-based; design: dose 1 mg/kg; in short: as §1
[6] = biological target: Sphingosine 1-phosphate receptor 2 (Homo sapiens) (UniProt O95136); assay: Activity at S1P2 receptor
Sequence of Sphingosine 1-phosphate receptor 2 (Homo sapiens) (O95136 whole entry): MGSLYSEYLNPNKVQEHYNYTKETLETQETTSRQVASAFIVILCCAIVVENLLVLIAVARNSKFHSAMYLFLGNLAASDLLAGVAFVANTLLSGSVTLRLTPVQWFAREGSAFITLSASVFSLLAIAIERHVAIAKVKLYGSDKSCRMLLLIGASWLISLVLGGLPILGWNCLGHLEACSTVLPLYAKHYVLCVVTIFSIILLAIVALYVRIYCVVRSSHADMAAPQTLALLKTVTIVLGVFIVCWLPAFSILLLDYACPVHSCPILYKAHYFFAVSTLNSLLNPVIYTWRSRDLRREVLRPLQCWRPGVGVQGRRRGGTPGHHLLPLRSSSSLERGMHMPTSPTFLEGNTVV

[7] = biological target: T2, Sphingosine 1-phosphate receptor 4 (Homo sapiens) (UniProt O95977); assay: Activity at S1P4 receptor
T2 sequence (whole entry): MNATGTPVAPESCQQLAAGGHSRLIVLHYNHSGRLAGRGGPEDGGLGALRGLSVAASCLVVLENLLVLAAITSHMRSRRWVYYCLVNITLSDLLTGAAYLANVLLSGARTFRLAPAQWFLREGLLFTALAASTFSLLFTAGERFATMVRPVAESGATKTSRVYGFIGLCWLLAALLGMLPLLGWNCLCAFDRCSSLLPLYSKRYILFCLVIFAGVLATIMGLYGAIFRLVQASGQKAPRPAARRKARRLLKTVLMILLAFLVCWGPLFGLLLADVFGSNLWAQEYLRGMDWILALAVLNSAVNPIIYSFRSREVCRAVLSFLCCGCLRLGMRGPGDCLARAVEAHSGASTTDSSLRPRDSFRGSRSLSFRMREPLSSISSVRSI

SMILES | Activity [1] | Activity [2] | Activity [4] | other results
CCCCCCCCc1ccc([C@@H]2CC[C@](N)(COP(=O)(O)O)C2)cc1 | inactive | inactive |  | 
CCCCCCCCc1ccc([C@H]2CC[C@](N)(CO)C2)cc1 |  |  | Active | Activity (Mus musculus [3]): Active
CCCCCCCCc1ccc([C@@H]2CC[C@](N)(CO)C2)cc1 |  |  | Active | Activity (Mus musculus [3]): Active; Activity (Mus musculus [5]): Active
CCCCCCCCc1ccc([C@H]2CC[C@@](N)(COP(=O)(O)O)C2)cc1 | Active | inactive |  | 
CCCCCCCCc1ccc([C@H]2CC[C@](N)(COP(=O)(O)O)C2)cc1 | Active | inactive |  | 
CCCCCCCCc1ccc([C@H]2CC[C@@](N)(CO)C2)cc1 |  |  | inactive | 
CCCCCCCCc1ccc([C@@H]2CC[C@@](N)(COP(=O)(O)O)C2)cc1 | Active | inactive |  | 
CCCCCCCCc1ccc(C2CCC(N)(COP(=O)(O)O)C2)cc1 (configuration not stated) |  |  |  | Activity [6]: inactive; Activity [7]: Active
CCCCCCCCc1ccc([C@@H]2CC[C@@](N)(CO)C2)cc1 |  |  | inactive | 
